Compound activity (PubChem BioAssay)
Sampled rows, rich in hits. Any-hit rate of the full collection: about 2%.
CaV13 ICDI inh: Primary screen for inhibitors of IQ motif and Ca2+-dependent inactivation inhibitor domain binding in CACNA1D, Förster resonance energy transfer in living cells, …; HEK cells, CFP/YFP FRET ICDI-IQ, plate reader, 10 min; percent FRET-ratio fall versus neutral wells; inhibition, % at 12.3 µM; 340,000 compounds, 0.098% hits;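 active = mean replicate inhibition of at least 30% and at least 1% of replicates passing that level; inconclusive = only one of the two criteria is met; inactive = neither criterion is met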
Xi reactivation: activators of X-chromosome reactivation in mouse fibroblasts. XiGFP mouse fibroblasts, % GFP-positive cells imaging, 3 d; cells co-treated with 5-aza-dC sensitizer; scaled so ellipticine positive control = 100%. activation, % at 7.58 µM. 360,000 compounds, 0.055% hits;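 active = mean normalized replicate activation at least 10% and every replicate at or above 10%; inconclusive = only one of the two criteria met; inactive = mean below 10% and not all replicates reach 10%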
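Material: XiGFP fibroblasts, SV40-immortalized. Buffer or medium: DMEM plus 5-aza-dC sensitizer. Compound: single concentration per compound, delivered by pin transfer. Times: 3 days compound exposure. Controls: ellipticine 6 µM.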
Casp6 inh: caspase-6 (human) enzyme inhibition. purified caspase-6, Z-VEID-R110 cleavage fluorescence. inhibition, % at 12.5 µM. 350,000 compounds, 0.53% hits;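 active = mean inhibition across replicates at least about 35%, with every replicate also reaching that limit, limit read from the data; inconclusive = only one of the two criteria met; inactive = neither criterion met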
Target sequence (P55212 24-179 limits assumed): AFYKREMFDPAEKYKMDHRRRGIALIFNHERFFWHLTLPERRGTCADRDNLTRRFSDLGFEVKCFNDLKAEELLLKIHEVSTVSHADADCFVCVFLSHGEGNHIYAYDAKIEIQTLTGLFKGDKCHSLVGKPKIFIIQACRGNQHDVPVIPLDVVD
Target sequence (P55212 194-293 limits assumed): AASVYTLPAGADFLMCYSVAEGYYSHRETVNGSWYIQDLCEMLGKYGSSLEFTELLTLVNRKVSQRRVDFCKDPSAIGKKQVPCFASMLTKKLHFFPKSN
DENV2 CPE rescue: protects cells from dengue virus 2 cytopathic effect; DENV2-infected cells, cytopathic effect rescue, plate reader; CPE inhibition, % at 9.99 µM; 350,000 compounds, 1.7% hits; AID 651640; in the data active = CPE inhibition above about 20%, passing the limit was not always enough; inconclusive = no clear call, values can overlap the other calls; tested in BHK-21 cells
FN deposit inh: fibronectin deposition inhibition. AH1F fibroblasts, Alexa488-fibronectin deposition fluorescence, overnight. 350,000 compounds, 0.086% hits. inhibition, % at 12.6 µM. AID 743247;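 active = mean inhibition across replicates of 30% or more, regardless of how many single replicates reach that level; inconclusive = mean under 30% yet at least half of replicates reach 30%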
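Measured by – fluorescence 485/525 nm · System – AH1F fibroblast monolayer, labelled fibronectin deposition · Amount – 10000 cells per well · Buffer or medium – serum-reduced DMEM (2% serum) · Doses – single dose, pinned · Also added – fluorescent fibronectin at 24 nM final · Schedule – 1 h cell attachment, overnight exposure to compound and label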
Of the large screens only hits and unclear results are named; the others gave an inactive call; ! = a repeat was not active.

O=C1[C@@H](Cc2ccc(F)cc2)CCn2cc(nn2)COC[C@H]2CCCN12	none (no result: CaV13 ICDI inh, Casp6 inh, DENV2 CPE rescue)
CCOc1ccc(CCNC(=O)CCS(=O)(=O)c2ccc(OC)cc2)cc1OCC	Casp6 inh 38.5
O=C(O)C[C@H]1C[C@@H]2c3cc(NC(=O)CC4CC4)ccc3O[C@@H]2[C@@H](CO)O1	none (no result: CaV13 ICDI inh)
CCCCCCN(C(=O)CCCCCN1C(=O)NC(c2ccc(-c3ccccc3)cc2)C(C(=O)OCc2ccccc2)=C1C)C(C(=O)NCCCC)c1ccccn1 (stereo not drawn)	DENV2 CPE rescue 23
CO[C@H]1CN(C)C(=O)c2cc(NS(=O)(=O)c3ccccc3F)ccc2OC[C@@H](C)NC[C@@H]1C	DENV2 CPE rescue 65 (no result: CaV13 ICDI inh)
C[C@@H]1CCCCO[C@@H](CN(C)C(=O)Nc2cccc3ccccc23)[C@H](C)CN([C@H](C)CO)C(=O)c2cc(NC(=O)Nc3ccc4c(c3)OCO4)ccc2O1	none (no result: CaV13 ICDI inh, FN deposit inh)
O=C(CN1CCOCC1)NCC[C@@H]1CC[C@H](NC(=O)Cc2ccccn2)[C@@H](CO)O1	DENV2 CPE rescue 23 (no result: CaV13 ICDI inh)
COc1ccc(C(=S)N2CCOCC2)cc1OC(=O)c1ccccc1	DENV2 CPE rescue 24
Brc1ccc(-c2ccccc2)cc1	DENV2 CPE rescue 62 (no result: CaV13 ICDI inh, Xi reactivation, FN deposit inh)
COc1cccc(C(=O)CC(=O)C(=O)Nc2cccc([N+](=O)[O-])c2C)c1	none
CC(OC(=O)c1cc(O)c2ccccc2c1O)C(=O)Nc1ccc(C(N)=O)cc1 (stereo not drawn)	Casp6 inh 82.5, DENV2 CPE rescue inconclusive
Oc1ccc(/C=N/N(c2ccccc2)c2ccccc2)cc1O	none (no result: CaV13 ICDI inh, FN deposit inh)
O=C(C[C@@H]1C[C@@H]2c3cc(NC(=O)C4CCC4)ccc3O[C@@H]2[C@H](CO)O1)NCc1ccccc1F	none (no result: CaV13 ICDI inh)
N#Cc1ccc(-c2ccc3c(c2)[C@@H]2[C@@H](CCN2S(=O)(=O)c2cccc(F)c2)[C@@H](CO)N3)cc1	FN deposit inh 35 (no result: CaV13 ICDI inh)
COc1ccc(S(=O)(=O)Nc2ccc3c(c2)C(=O)N([C@H](C)CO)C[C@@H](C)[C@H](CN(C)Cc2ccc4c(c2)OCO4)OCCCC[C@H](C)O3)cc1	none (no result: CaV13 ICDI inh)
C[C@@H]1CCCCO[C@H](CN(C)CC2CCCCC2)[C@@H](C)CN([C@H](C)CO)C(=O)c2cc(NC(=O)Nc3ccccc3)ccc2O1	DENV2 CPE rescue 21 (no result: CaV13 ICDI inh)
O=C1Nc2ccccc2SC1c1ccccc1 (stereo not drawn)	DENV2 CPE rescue 25.0
CC(=O)NCCCC[C@@H]1NC(=O)[C@@H]2C[C@H](C(=O)NCc3ccc(F)cc3)[C@H](c3ccc(O)cc3)N2C1=O	DENV2 CPE rescue 20.1 (no result: CaV13 ICDI inh, Xi reactivation, FN deposit inh)
O=C(Nc1ccccc1)N1CC(=O)N2[C@H](CO)[C@H](c3ccc(C#CC4CC4)cc3)[C@@H]2C1	none (no result: CaV13 ICDI inh)
O=C(c1cccc(F)c1)N1CCC2(CC1)NCCc1[nH]cnc12	none
CC(=O)N1[C@H](CO)[C@@H](c2ccccc2)C12CN(C(=O)c1ccc3c(c1)OCO3)C2	DENV2 CPE rescue 55 (no result: CaV13 ICDI inh, FN deposit inh)
CC(C)C[C@H]1COCn2nncc2CC[C@H](Cc2ccccc2)C(=O)N1	none (no result: CaV13 ICDI inh)
C/C=C(\C)CN1CCC(n2nccc2NC(=O)CCOc2ccccc2)CC1	none
CCCCn1c(NC(=O)c2ccco2)c(S(=O)(=O)c2ccc(C)cc2)c2nc3ccccc3nc21	none
CC1(c2nnc(Cc3ccccc3)o2)CC(c2ccc([N+](=O)[O-])cc2)=NO1 (stereo not drawn)	DENV2 CPE rescue 31.3
C[C@H](CO)N1C[C@H](C)[C@@H](CN(C)Cc2ccc(F)cc2)Oc2ncc(C#CCN(C)C)cc2C1=O	DENV2 CPE rescue 21 (no result: CaV13 ICDI inh)
Cn1cnc(S(=O)(=O)N2CCN(c3ccccc3)CC2)c1	FN deposit inh 32.7
Cc1cc(C)cc(NS(=O)(=O)c2cc3[nH]c(=O)c(=O)[nH]c3cc2C)c1	none
CN1C[C@@H]2[C@H](c3ccccc31)[C@@H](CO)N2Cc1ccccc1	DENV2 CPE rescue 44.2 (no result: CaV13 ICDI inh, FN deposit inh)
CCN(CC)CCCn1c2c(c(SCC(=O)Nc3cc(C)cc(C)c3)nc1=O)CCC2	DENV2 CPE rescue 22.5
CCOC(=O)[C@H]1[C@H]2COc3ccc(Cl)cc3[C@@H]2N2C(=O)c3ccc(Cl)cc3NC(=O)[C@@]12C	DENV2 CPE rescue 52.0
Fc1ccccc1-c1nc(-c2ccc(-c3nn[nH]n3)cc2)no1	DENV2 CPE rescue 20
C[C@H]1CN(C)C(=O)Cc2cc([N+](=O)[O-])ccc2O[C@H]1CN(C)C(=O)OC(C)(C)C	none (no result: CaV13 ICDI inh, Casp6 inh, DENV2 CPE rescue)
CO[C@H]1CN(C)C(=O)c2ccc(NS(C)(=O)=O)cc2OC[C@H](C)N(Cc2cncnc2)C[C@@H]1C	none (no result: CaV13 ICDI inh)
COCC(=O)N1CCCCN2[C@@H](CO)[C@@H](c3ccc(-c4ccccc4)cc3)[C@@H]2C1	none (no result: CaV13 ICDI inh, FN deposit inh)
CC(C)NC(=O)NCC[C@H]1CC[C@H](NC(=O)Nc2ccccc2)[C@H](CO)O1	none (no result: CaV13 ICDI inh)
